# Active and inactive are the calls of the source. The calls are words filed in the database; no cut-off is given here.
# Tested on: A549
# Assay: Cytotoxicity against human A549 cells assessed as depletion of intracellular ATP levels at 8 uM after 72 hrs by luciferase-luciferin based assay
# Format: functional, cell-based
# Conditions: not given
# Summary of the method: (§1)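 A549 cells were plated at 4000 per well and allowed to settle 12 h. They were then exposed to compound or DMSO for 24 h or 72 h. Medium was removed and reconstituted luciferase-luciferin reagent added. Luminescence was read within 1 min and converted to ATP concentration from a reference plot. Each concentration was run in quadruplicate.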
row,SMILES,Activity
1,COc1cc2ncnc(Nc3ccc(OCc4cccc(F)c4)c(Cl)c3)c2cc1OCCCN1CCNCCNCC1,Active

# Tested on: A549
# Assay: Cytotoxicity against human A549 cells assessed as effect on intracellular ATP levels at 6 uM after 24 hrs by luciferase-luciferin based assay
# Format: functional, cell-based
# Conditions: not given
# Summary of the method: as §1
row,SMILES,Activity
1,CS(=O)(=O)CCNCc1ccc(-c2ccc3ncnc(Nc4ccc(OCc5cccc(F)c5)c(Cl)c4)c3c2)o1 [LAPATINIB],Active

# Tested on: A549
# Assay: Induction of apoptosis in human A549 cells assessed as late apoptotic cells at 8 uM after 72 hrs by FITC-annexin V/propidium iodide-double staining based flow cytometry (reference value: 6.59%)
# Format: functional
# Conditions: not given
row,SMILES,Activity
1,CS(=O)(=O)CCNCc1ccc(-c2ccc3ncnc(Nc4ccc(OCc5cccc(F)c5)c(Cl)c4)c3c2)o1 [LAPATINIB],5.73%
2,COc1cc2ncnc(Nc3ccc(F)c(Cl)c3)c2cc1OCCCN1CCOCC1 [GEFITINIB],7.05%
3,COc1cc2ncnc(Nc3ccc(OCc4cccc(F)c4)c(Cl)c3)c2cc1OCCCN1CCNCCNCCNCC1,7.94%

# Tested on: A549
# Assay: animal or person
# Format: functional, Homo sapiens
# Conditions: Mus musculus, A549, po, read-out: TGI
row,SMILES,inhibition in vivo at 30 mg/kg
1,COc1cc2ncnc(Nc3ccc(OCc4cccc(F)c4)c(Cl)c3)c2cc1OCCCN1CCNCCNCCNCC1,44.2%

# Tested on: A549
# Assay: Cytotoxicity against human A549 cells assessed as depletion of intracellular ATP levels at 2 uM after 72 hrs by luciferase-luciferin based assay
# Format: functional, cell-based
# Conditions: not given
# Summary of the method: as §1
row,SMILES,Activity
1,COc1cc2ncnc(Nc3ccc(OCc4cccc(F)c4)c(Cl)c3)c2cc1OCCCN1CCNCCNCCNCC1,Active

# Tested on: A549
# Assay: Induction of apoptosis in human A549 cells assessed as early apoptotic cells at 1 uM after 72 hrs by FITC-annexin V/propidium iodide-double staining based flow cytometry (reference value: 9.38%)
# Format: functional
# Conditions: not given
row,SMILES,Activity
1,COc1cc2ncnc(Nc3ccc(OCc4cccc(F)c4)c(Cl)c3)c2cc1OCCCN1CCNCCNCCNCC1,6.25%

# Tested on: A549
# Assay: Antitumor activity against human A549 cells xenografted in BALB/c nude mouse assessed as tumor necrosis at 30 mg/kg, ig administered every 2 days for 19 days by hematoxylin/eosin-staining based histological analysis
# Format: functional, organism-based
# Conditions: not given
row,SMILES,Activity
1,COc1cc2ncnc(Nc3ccc(OCc4cccc(F)c4)c(Cl)c3)c2cc1OCCCN1CCNCCNCCNCC1,Active

# Tested on: L929
# Assay: Cytotoxicity against mouse L929 cells assessed as cell growth inhibition after 72 hrs by MTT assay
# Format: cell-based
# Conditions: L929, 72 h
row,SMILES,IC50
1,CS(=O)(=O)CCNCc1ccc(-c2ccc3ncnc(Nc4ccc(OCc5cccc(F)c5)c(Cl)c4)c3c2)o1 [LAPATINIB],2050 nM
2,COc1cc2ncnc(Nc3ccc(OCc4cccc(F)c4)c(Cl)c3)c2cc1OCCCN1CCNCCNCCNCC1,2740 nM

# Tested on: A549
# Assay: Induction of apoptosis in human A549 cells assessed as early apoptotic cells at 8 uM after 72 hrs by FITC-annexin V/propidium iodide-double staining based flow cytometry (reference value: 9.38%)
# Format: functional
# Conditions: not given
row,SMILES,Activity
1,CS(=O)(=O)CCNCc1ccc(-c2ccc3ncnc(Nc4ccc(OCc5cccc(F)c5)c(Cl)c4)c3c2)o1 [LAPATINIB],52.04%
2,COc1cc2ncnc(Nc3ccc(F)c(Cl)c3)c2cc1OCCCN1CCOCC1 [GEFITINIB],20.72%
3,COc1cc2ncnc(Nc3ccc(OCc4cccc(F)c4)c(Cl)c3)c2cc1OCCCN1CCNCCNCCNCC1,81.53%

# Tested on: A549
# Assay: Induction of apoptosis in human A549 cells after 72 hrs by FITC-annexin V/propidium iodide-double staining based flow cytometry
# Format: functional, cell-based
# Conditions: not given
row,SMILES,Activity
1,COc1cc2ncnc(Nc3ccc(OCc4cccc(F)c4)c(Cl)c3)c2cc1OCCCN1CCNCCNCCNCC1,Dose-dependent effect

# Tested on: A549
# Assay: Induction of apoptosis in human A549 cells assessed as late apoptotic cells at 4 uM after 72 hrs by FITC-annexin V/propidium iodide-double staining based flow cytometry (reference value: 6.59%)
# Format: functional
# Conditions: not given
row,SMILES,Activity
1,COc1cc2ncnc(Nc3ccc(OCc4cccc(F)c4)c(Cl)c3)c2cc1OCCCN1CCNCCNCCNCC1,4.36%

# Tested on: A549
# Assay: cells
# Format: functional, cell-based
# Conditions: Homo sapiens, A549, 72 h
row,SMILES,IC50
1,CS(=O)(=O)CCNCc1ccc(-c2ccc3ncnc(Nc4ccc(OCc5cccc(F)c5)c(Cl)c4)c3c2)o1 [LAPATINIB],3.64 µM
2,C#Cc1cccc(Nc2ncnc3cc(OC)c(OCCCN4CCNCCNCCNCC4)cc23)c1,28.6 µM
3,COc1cc2ncnc(Nc3ccc(Br)cc3F)c2cc1OCCCN1CCNCCNCCNCC1,15.2 µM
4,COc1cc2ncnc(Nc3ccc(F)c(Br)c3)c2cc1OCCCN1CCNCCNCC1,34.3 µM
5,COc1cc2ncnc(Nc3cccc(Cl)c3)c2cc1OCCCN1CCNCCNCCNCC1,27.1 µM
6,COc1cc2ncnc(Nc3cccc(C(F)(F)F)c3)c2cc1OCCCN1CCNCCNCCNCC1,15.7 µM
7,COc1cc2ncnc(Nc3cccc(Br)c3)c2cc1OCCCN1CCNCCNCCNCC1,14.7 µM
8,COc1cc2ncnc(Nc3cccc(C(F)(F)F)c3)c2cc1OCCCN1CCNCCNCC1,37.3 µM
9,COc1cc2ncnc(Nc3ccc(F)c(Cl)c3)c2cc1OCCCN1CCNCCNCCNCC1,20.2 µM
10,CCc1cc(Br)ccc1Nc1ncnc2cc(OC)c(OCCCN3CCNCCNCCNCC3)cc12,> 50 µM
11,COc1cc2ncnc(Nc3ccc(C#N)cc3F)c2cc1OCCCN1CCNCCNCC1,> 50 µM
12,COc1cc2ncnc(Nc3ccc(F)c(Cl)c3)c2cc1OCCCN1CCNCCNCC1,> 50 µM
13,COc1cccc(Nc2ncnc3cc(OC)c(OCCCN4CCNCCNCCNCC4)cc23)c1,> 50 µM
14,COc1cc2ncnc(Nc3ccc(OCc4cccc(F)c4)c(Cl)c3)c2cc1OCCCN1CCNCCNCC1,7.25 µM
15,COc1cc2ncnc(Nc3ccc(OCc4cccc(F)c4)c(Cl)c3)c2cc1OCCCN1CCNCCNCCNCC1,3.4 µM

# Tested on: not listed separately
# Assay: Toxicity in human A549 cells xenografted BALB/c nude mouse assessed as effect on body weight at 30 mg/kg, ig administered every 2 days for 19 days
# Format: organism-based
# Conditions: in vivo, po
# Summary of the method: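 Female six-week-old BALB/c nude mice received 2.0 × 10^6 A549 cells subcutaneously. Dosing began at mean tumor size 200-400 mm3. 21 mice were randomized to vehicle (water, 30 mL/kg) or drug (30 mg/kg), both intragastric, every 2 days for 19 days. Body weight was recorded. Tumors were caliper-measured twice weekly (V = length × width²/2) and weighed at the end.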
row,SMILES,Activity
1,COc1cc2ncnc(Nc3ccc(F)c(Cl)c3)c2cc1OCCCN1CCOCC1 [GEFITINIB],Non-Toxic
2,COc1cc2ncnc(Nc3ccc(OCc4cccc(F)c4)c(Cl)c3)c2cc1OCCCN1CCNCCNCCNCC1,Non-Toxic

# Tested on: not listed separately
# Assay: in vitro
# Conditions: mouse, L929 cells
row,SMILES,"inhibition at 72 h, 1 µM"
1,CS(=O)(=O)CCNCc1ccc(-c2ccc3ncnc(Nc4ccc(OCc5cccc(F)c5)c(Cl)c4)c3c2)o1 [LAPATINIB],35%
2,COc1cc2ncnc(Nc3ccc(OCc4cccc(F)c4)c(Cl)c3)c2cc1OCCCN1CCNCCNCCNCC1,37.6%

# Target: Epidermal growth factor receptor (Homo sapiens, UniProt P00533, T790M)
# Assay: not given
# Conditions: not given
# Chain of Epidermal growth factor receptor (Homo sapiens, UniProt P00533, T790M) (P00533 25-1210 T790M limits assumed): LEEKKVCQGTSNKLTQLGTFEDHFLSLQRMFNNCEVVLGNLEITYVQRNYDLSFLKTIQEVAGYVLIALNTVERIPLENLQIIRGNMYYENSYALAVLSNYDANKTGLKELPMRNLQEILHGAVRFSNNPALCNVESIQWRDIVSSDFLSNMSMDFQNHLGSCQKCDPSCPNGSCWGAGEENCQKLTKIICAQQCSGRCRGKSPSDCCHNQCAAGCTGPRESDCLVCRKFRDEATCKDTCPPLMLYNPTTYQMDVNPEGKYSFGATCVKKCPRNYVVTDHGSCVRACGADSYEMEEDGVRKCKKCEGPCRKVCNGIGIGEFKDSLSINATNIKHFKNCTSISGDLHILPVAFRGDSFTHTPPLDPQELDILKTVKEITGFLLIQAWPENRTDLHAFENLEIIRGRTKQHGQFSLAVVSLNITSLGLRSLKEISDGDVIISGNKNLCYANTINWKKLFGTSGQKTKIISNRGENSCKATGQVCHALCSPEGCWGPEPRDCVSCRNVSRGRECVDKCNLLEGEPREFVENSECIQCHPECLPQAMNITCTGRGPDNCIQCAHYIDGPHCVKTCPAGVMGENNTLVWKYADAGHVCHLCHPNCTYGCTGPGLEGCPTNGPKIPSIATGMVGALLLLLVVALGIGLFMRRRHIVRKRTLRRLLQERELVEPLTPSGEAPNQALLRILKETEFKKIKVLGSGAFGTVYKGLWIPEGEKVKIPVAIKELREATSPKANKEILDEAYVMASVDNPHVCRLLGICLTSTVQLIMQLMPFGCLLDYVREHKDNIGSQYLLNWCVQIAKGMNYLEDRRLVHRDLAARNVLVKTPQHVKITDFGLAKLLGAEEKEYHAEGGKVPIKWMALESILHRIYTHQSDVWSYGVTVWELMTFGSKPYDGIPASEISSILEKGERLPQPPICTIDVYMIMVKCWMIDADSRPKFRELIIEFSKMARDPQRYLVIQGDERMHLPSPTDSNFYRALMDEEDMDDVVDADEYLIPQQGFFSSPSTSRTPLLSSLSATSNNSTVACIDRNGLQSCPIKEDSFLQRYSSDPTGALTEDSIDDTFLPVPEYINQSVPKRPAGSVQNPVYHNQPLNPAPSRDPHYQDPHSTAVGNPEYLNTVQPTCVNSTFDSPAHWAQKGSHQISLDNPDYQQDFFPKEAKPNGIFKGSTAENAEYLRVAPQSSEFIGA
row,SMILES,IC50
1,COc1cc2ncnc(Nc3ccc(OCc4cccc(F)c4)c(Cl)c3)c2cc1OCCCN1CCNCCNCC1,40.6 nM
2,COc1cc2ncnc(Nc3ccc(OCc4cccc(F)c4)c(Cl)c3)c2cc1OCCCN1CCNCCNCCNCC1,16.5 nM

# Target: Epidermal growth factor receptor (Homo sapiens, UniProt P00533)
# Assay: not given
# Conditions: not given
# Chain of Epidermal growth factor receptor (Homo sapiens, UniProt P00533) (P00533 whole entry): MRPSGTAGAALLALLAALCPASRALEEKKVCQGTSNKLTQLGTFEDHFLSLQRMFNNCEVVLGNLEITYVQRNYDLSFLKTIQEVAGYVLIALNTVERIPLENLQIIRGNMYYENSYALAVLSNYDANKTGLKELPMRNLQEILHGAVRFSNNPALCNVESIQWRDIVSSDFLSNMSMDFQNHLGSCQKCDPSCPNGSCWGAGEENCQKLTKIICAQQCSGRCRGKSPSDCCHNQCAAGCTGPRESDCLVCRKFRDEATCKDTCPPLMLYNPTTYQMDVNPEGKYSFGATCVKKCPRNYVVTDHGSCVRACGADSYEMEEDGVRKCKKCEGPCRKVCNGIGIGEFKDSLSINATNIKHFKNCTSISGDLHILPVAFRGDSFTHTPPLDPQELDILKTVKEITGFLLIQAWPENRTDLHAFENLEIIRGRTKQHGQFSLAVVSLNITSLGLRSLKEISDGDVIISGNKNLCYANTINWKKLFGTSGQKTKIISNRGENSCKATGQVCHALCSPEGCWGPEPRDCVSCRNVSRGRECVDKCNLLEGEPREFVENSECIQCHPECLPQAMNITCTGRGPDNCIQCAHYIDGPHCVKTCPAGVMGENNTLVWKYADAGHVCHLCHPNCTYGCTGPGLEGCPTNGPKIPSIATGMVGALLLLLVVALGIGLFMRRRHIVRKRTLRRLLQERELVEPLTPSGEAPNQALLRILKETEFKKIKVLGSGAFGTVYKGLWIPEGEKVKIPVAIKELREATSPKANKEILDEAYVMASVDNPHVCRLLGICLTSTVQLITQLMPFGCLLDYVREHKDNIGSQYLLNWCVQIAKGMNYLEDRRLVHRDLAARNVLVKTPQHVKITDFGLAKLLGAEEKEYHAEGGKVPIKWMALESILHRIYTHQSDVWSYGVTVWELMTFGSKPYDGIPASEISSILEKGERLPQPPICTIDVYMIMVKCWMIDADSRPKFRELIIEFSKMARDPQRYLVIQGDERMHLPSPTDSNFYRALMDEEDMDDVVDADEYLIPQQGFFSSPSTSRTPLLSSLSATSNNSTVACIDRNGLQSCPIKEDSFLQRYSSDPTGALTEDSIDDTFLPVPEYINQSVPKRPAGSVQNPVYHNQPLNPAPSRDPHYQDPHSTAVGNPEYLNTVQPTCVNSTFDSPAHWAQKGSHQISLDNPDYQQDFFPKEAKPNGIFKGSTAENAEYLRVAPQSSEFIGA
row,SMILES,IC50
1,COc1cc2ncnc(Nc3ccc(F)c(Cl)c3)c2cc1OCCCN1CCNCCNCCNCC1,6.6 nM
2,COc1cc2ncnc(Nc3ccc(F)c(Cl)c3)c2cc1OCCCN1CCNCCNCC1,8.3 nM
3,COc1cc2ncnc(Nc3ccc(OCc4cccc(F)c4)c(Cl)c3)c2cc1OCCCN1CCNCCNCC1,0.3 nM
4,COc1cc2ncnc(Nc3ccc(OCc4cccc(F)c4)c(Cl)c3)c2cc1OCCCN1CCNCCNCCNCC1,1.4 nM

# Target: Receptor tyrosine-protein kinase erbB-2 (Homo sapiens, UniProt P04626)
# Assay: Inhibition of wild type human N-terminal His-tagged HER2 cytoplasmic domain (676 to 1255 residues) expressed in baculovirus expression system after 1 hr in presence of ULight-labeled peptide substrate and ATP by LANCE ultra kinase assay
# Conditions: not given
# Chain of Receptor tyrosine-protein kinase erbB-2 (P04626 whole entry, the tested form may be a part): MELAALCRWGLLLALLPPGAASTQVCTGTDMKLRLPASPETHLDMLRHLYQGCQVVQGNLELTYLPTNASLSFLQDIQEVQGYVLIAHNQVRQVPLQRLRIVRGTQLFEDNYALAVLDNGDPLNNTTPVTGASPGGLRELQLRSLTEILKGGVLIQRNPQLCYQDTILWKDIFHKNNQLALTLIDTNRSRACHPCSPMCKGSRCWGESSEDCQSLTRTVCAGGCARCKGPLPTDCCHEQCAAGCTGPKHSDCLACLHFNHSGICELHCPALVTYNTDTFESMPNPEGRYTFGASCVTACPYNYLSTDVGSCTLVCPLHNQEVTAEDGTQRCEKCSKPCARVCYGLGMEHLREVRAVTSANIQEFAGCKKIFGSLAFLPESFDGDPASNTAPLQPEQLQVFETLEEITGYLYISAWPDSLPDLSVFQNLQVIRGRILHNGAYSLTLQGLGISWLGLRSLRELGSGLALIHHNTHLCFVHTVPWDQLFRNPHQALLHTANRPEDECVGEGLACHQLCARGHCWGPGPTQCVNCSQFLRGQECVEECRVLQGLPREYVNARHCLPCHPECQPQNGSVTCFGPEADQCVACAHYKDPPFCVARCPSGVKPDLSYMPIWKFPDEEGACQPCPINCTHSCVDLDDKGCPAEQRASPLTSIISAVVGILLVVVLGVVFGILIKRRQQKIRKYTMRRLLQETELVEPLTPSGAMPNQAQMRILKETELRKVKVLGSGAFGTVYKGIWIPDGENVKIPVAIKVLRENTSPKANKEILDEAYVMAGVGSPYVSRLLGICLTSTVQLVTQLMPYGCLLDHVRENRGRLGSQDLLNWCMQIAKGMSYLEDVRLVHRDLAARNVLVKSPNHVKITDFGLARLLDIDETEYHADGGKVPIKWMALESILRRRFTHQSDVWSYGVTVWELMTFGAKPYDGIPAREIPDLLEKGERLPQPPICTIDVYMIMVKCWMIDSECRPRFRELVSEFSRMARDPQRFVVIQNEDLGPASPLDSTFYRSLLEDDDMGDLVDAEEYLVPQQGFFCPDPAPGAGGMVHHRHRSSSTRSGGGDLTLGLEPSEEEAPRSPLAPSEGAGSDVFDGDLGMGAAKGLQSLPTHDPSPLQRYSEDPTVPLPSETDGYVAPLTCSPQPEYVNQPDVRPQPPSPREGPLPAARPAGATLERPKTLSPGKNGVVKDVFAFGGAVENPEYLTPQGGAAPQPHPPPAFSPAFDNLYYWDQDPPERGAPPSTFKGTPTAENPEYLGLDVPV
row,SMILES,IC50
1,COc1cc2ncnc(Nc3ccc(OCc4cccc(F)c4)c(Cl)c3)c2cc1OCCCN1CCNCCNCC1,9.6 nM
2,COc1cc2ncnc(Nc3ccc(OCc4cccc(F)c4)c(Cl)c3)c2cc1OCCCN1CCNCCNCCNCC1,2.1 nM

# Tested on: A549
# Assay: Induction of apoptosis in human A549 cells assessed as early apoptotic cells at 4 uM after 72 hrs by FITC-annexin V/propidium iodide-double staining based flow cytometry (reference value: 9.38%)
# Format: functional
# Conditions: not given
row,SMILES,Activity
1,COc1cc2ncnc(Nc3ccc(OCc4cccc(F)c4)c(Cl)c3)c2cc1OCCCN1CCNCCNCCNCC1,54.62%

# Tested on: A549
# Assay: Induction of apoptosis in human A549 cells assessed as late apoptotic cells at 1 uM after 72 hrs by FITC-annexin V/propidium iodide-double staining based flow cytometry (reference value: 6.59%)
# Format: functional
# Conditions: not given
row,SMILES,Activity
1,COc1cc2ncnc(Nc3ccc(OCc4cccc(F)c4)c(Cl)c3)c2cc1OCCCN1CCNCCNCCNCC1,11.16%

# Tested on: A549
# Assay: Cytotoxicity against human A549 cells assessed as reduction in intracellular ATP levels at 8 uM after 24 hrs by luciferase-luciferin based assay
# Format: functional, cell-based
# Conditions: not given
# Summary of the method: as §1
row,SMILES,Activity
1,COc1cc2ncnc(Nc3ccc(F)c(Cl)c3)c2cc1OCCCN1CCOCC1 [GEFITINIB],Active
2,COc1cc2ncnc(Nc3ccc(OCc4cccc(F)c4)c(Cl)c3)c2cc1OCCCN1CCNCCNCC1,Active
3,COc1cc2ncnc(Nc3ccc(OCc4cccc(F)c4)c(Cl)c3)c2cc1OCCCN1CCNCCNCCNCC1,Active

# Tested on: A-431;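 further: antiproliferative activity measured with an MTT assay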
# Assay: cells
# Format: functional, cell-based
# Conditions: Homo sapiens, A-431, 72 h
row,SMILES,IC50
1,C#Cc1cccc(Nc2ncnc3cc(OC)c(OCCCN4CCNCCNCCNCC4)cc23)c1,1110 nM
2,COc1cc2ncnc(Nc3ccc(Br)cc3F)c2cc1OCCCN1CCNCCNCCNCC1,1840 nM
3,COc1cc2ncnc(Nc3ccc(F)c(Br)c3)c2cc1OCCCN1CCNCCNCC1,1060 nM
4,COc1cc2ncnc(Nc3cccc(Cl)c3)c2cc1OCCCN1CCNCCNCCNCC1,1420 nM
5,COc1cc2ncnc(Nc3cccc(C(F)(F)F)c3)c2cc1OCCCN1CCNCCNCCNCC1,1950 nM
6,COc1cc2ncnc(Nc3cccc(Br)c3)c2cc1OCCCN1CCNCCNCCNCC1,1050 nM
7,COc1cc2ncnc(Nc3cccc(C(F)(F)F)c3)c2cc1OCCCN1CCNCCNCC1,1560 nM
8,COc1cc2ncnc(Nc3ccc(F)c(Cl)c3)c2cc1OCCCN1CCNCCNCCNCC1,1010 nM
9,CCc1cc(Br)ccc1Nc1ncnc2cc(OC)c(OCCCN3CCNCCNCCNCC3)cc12,5650 nM
10,COc1cc2ncnc(Nc3ccc(C#N)cc3F)c2cc1OCCCN1CCNCCNCC1,12700 nM
11,COc1cc2ncnc(Nc3ccc(F)c(Cl)c3)c2cc1OCCCN1CCNCCNCC1,1310 nM
12,COc1cccc(Nc2ncnc3cc(OC)c(OCCCN4CCNCCNCCNCC4)cc23)c1,3210 nM
13,COc1cc2ncnc(Nc3ccc(OCc4cccc(F)c4)c(Cl)c3)c2cc1OCCCN1CCNCCNCC1,442 nM
14,COc1cc2ncnc(Nc3ccc(OCc4cccc(F)c4)c(Cl)c3)c2cc1OCCCN1CCNCCNCCNCC1,958 nM

# Tested on: A549
# Assay: Cytotoxicity against human A549 cells assessed as effect on intracellular ATP levels at 0 to 2 uM after 24 hrs by luciferase-luciferin based assay
# Format: functional, cell-based
# Conditions: not given
# Summary of the method: as §1
row,SMILES,Activity
1,CS(=O)(=O)CCNCc1ccc(-c2ccc3ncnc(Nc4ccc(OCc5cccc(F)c5)c(Cl)c4)c3c2)o1 [LAPATINIB],inactive
2,COc1cc2ncnc(Nc3ccc(F)c(Cl)c3)c2cc1OCCCN1CCOCC1 [GEFITINIB],inactive
3,COc1cc2ncnc(Nc3ccc(OCc4cccc(F)c4)c(Cl)c3)c2cc1OCCCN1CCNCCNCC1,inactive
4,COc1cc2ncnc(Nc3ccc(OCc4cccc(F)c4)c(Cl)c3)c2cc1OCCCN1CCNCCNCCNCC1,inactive

# — ChEMBL document CHEMBL4325914, “Design and Evaluation of Potent EGFR Inhibitors through the Incorporation of Macrocyclic Polyamine Moieties into the 4-Anilinoquinazoline Scaffold” (J Med Chem, 2018)
